# Assay results as given in article PMC11565791 (bioRxiv, 2025).
# Positions count from the first letter of the chain named. Names and notes keep the numbering of the source.
# B1: phosphorylated Swi6 (pSwi6) (natural protein)
# chain: MKKGGVRSYRRSSTSKRSVIDDDSEPELPSMTKEAIASHKADSGSSDNEVESDHESKSSSKKLKENAKEEEGGEEEEEDEYVVEKVLKHRMARKGGGYEYLLKWEGYDDPSDNTWSSEADCSGCKQLIEAYWNEHGGRPEPSKRKRTARPKKPEAKEPSPKSRKTDEDKHDKDSNEKIEDVNEKTIKFADKSQEEFNENGPPSGQPNGHIESDNESKSPSQKESNESEDIQIAETPSNVTPKKKPSPEVPKLPDNRELTVKQVENYDSWEDLVSSIDTIERKDDGTLEIYLTWKNGAISHHPSTITNKKCPQKMLQFYESHLTFRENE
# B2: Swi6^6S/A -GFP: C-terminally super fold-GFP tagged Swi6 6S/A (protein, UniProt P40381 1-328, looked up, variant S18A S24A S117A S192A S212A S220A)
# Chromatin-associated protein …: B1 chain with S18A, S24A, S117A, S192A, S212A, S220A
# modifications: C-terminal superfolder GFP tag
# B3: swi6^loopX-S18/24A: double mutant of loopX and S18/24A (protein, UniProt P40381 1-328, looked up, variant S18A S24A R93A K94A)
# Chromatin-associated protein …: B1 chain with S18A, S24A, R93A, K94A
# B4: FLAG-Swi6^6S/A: 3XFLAG tagged Swi6 S18/24/117–220A (protein, UniProt P40381 1-328, looked up, variant S18A S24A S117A S192A S212A S220A)
# Chromatin-associated protein …: B1 chain with S18A, S24A, S117A, S192A, S212A, S220A
# modifications: 3XFLAG tag
# B5: FLAG-Swi6^S18/24A: 3XFLAG tagged Swi6 S18/24A (protein, UniProt P40381 1-328, looked up, variant S18A S24A)
# Chromatin-associated protein …: B1 chain with S18A, S24A
# modifications: 3XFLAG tag
# B6: swi6^loopX: ARK loop in the CD mutant (R93A and K94A) (protein, UniProt P40381 1-328, looked up, variant R93A K94A)
# Chromatin-associated protein …: B1 chain with R93A, K94A
# B7: Swi6^S18/24A-GFP: C-terminally super fold-GFP tagged Swi6 S18/24A (protein, UniProt P40381 1-328, looked up, variant S18A S24A)
# Chromatin-associated protein …: B1 chain with S18A, S24A
# modifications: C-terminal superfolder GFP tag
# B8: swi6^S18/24A: swi6 mutant S18A and S24A (protein, UniProt P40381 1-328, looked up, variant S18A S24A)
# Chromatin-associated protein …: B1 chain with S18A, S24A
# Key:
# [1] = tested on: unpSwi6 (unphosphorylated Swi6) (Schizosaccharomyces pombe); assay: fluorescence polarization; details: histone H3K9 unmethylated
# [2] = tested on: pSwi6 S18/24A (CKII-phosphorylated) (Schizosaccharomyces pombe); assay: fluorescence polarization
# [3] = tested on: nucleation 'green' reporter (SF-GFP); assay: Flow cytometry, MAT ΔREIII HSS 'green' nucleation reporter; format: cell-based, Schizosaccharomyces pombe; details: separate experiment with Δckb1, SFigure 1J–L
# In short: (§1)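 Strains from −80°C stocks were revived on YES plates. Cells were grown overnight in 200 μL YES at 32°C to saturation. The next morning they were diluted 1:25 in YES into mid-log phase and analysed by flow cytometry for single-cell reporter fluorescence. Compensation and analysis followed a prior protocol.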
# [4] = tested on: spreading 'orange' reporter (mKO2); assay: Flow cytometry, MAT ΔREIII HSS 'orange' spreading reporter; format: cell-based, Schizosaccharomyces pombe; details: for spreading phenotype: Figure 3E-J run (fully separate from Figure 1)
# In short: as §1
# [5] = tested on: pSwi6 (CKII-phosphorylated Swi6) (Schizosaccharomyces pombe); assay: fluorescence polarization; details: histone H3 Kc9me3 (methyl-lysine analog)
# [6] = tested on: H3Kc9me3 mononucleosomes; assay: Fluorescence polarization, H3Kc9me3; format: binding; details: for specificity for H3K9me3 mark on nucleosomes: H3Kc9me3 vs H3K9me0 nucleosomes; for tighter binding to H3Kc9me3 nucleosome than to H3K9me3 peptide: Kd nucleosome vs Kd tail peptide
# [7] = tested on: H3K9me3 peptide (fluoresceinated H3 1-20); assay: Fluorescence polarization, H3K9me3 tail peptide; format: binding
# In short: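 Fluoresceinated H3 1–20 K9me3 or K9me0 peptide was fixed at 100 nM. Purified Swi6, unphosphorylated or CK2-phosphorylated, was titrated at 0–200 μM. Fluorescence polarization was read at ex 485 / em 528 nm; Kd derived by curve fitting.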
# [8] = tested on: H3K9me3 peptide (fluoresceinated H3 1-20); details: H3K9me3 vs H3K9me0 peptide; ref Canzio et al. 2011; cited from earlier work
# [9] = tested on: genomic loci; assay: anti-pS18-pS24 ChIP-seq; format: cell-based, S. pombe; details: wildtype; SFigure 8F
# In short: (§2)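 FLAG ChIP: strains express FLAG-tagged Swi6 variants; IP with M2 anti-FLAG. pS18-pS24 ChIP: untagged strains; IP with anti-pS18-pS24 antibody; lysis buffer also contains 0.1 mM orthovanadate and 60 mM β-glycerophosphate. Both: grown to saturation in YES at 32°C, then 2 h at 18°C. 600×10^6 cells fixed with 1.5 mM EGS (30 min), then 1% formaldehyde (30 min). Drosophila spike-in added; three technical replicates; spike-in-adjusted cpm.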
# [10] = target: the molecule itself; assay: SEC-MALS + cross-linking
# [11] = tested on: heterochromatin foci; assay: Swi6-GFP live cell imaging of nuclear foci; format: cell-based, S. pombe; details: Figure 4E,F
# In short: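 Swi6-GFP strains in a Sad1-mKO2 background were grown on YES 225 agar at 32°C for 3–5 days. Cells were then cultured in liquid YES 225 at 30°C with 250 rpm shaking to OD 0.2–0.6 before live-cell imaging.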
# [12] = tested on: genomic loci (nucleators, spreading zones, euchromatin); assay: FLAG-Swi6 ChIP-seq; format: cell-based, S. pombe; details: for FLAG-Swi6 accumulation at nucleation sites versus wildtype: spike-in normalized, Figure 5B
# In short: as §2
# [13] = tested on: H3K9me3; assay: H3K9me3 ChIP-seq; format: cell-based, S. pombe
# In short: (§3)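 Cells were grown overnight in YES at 32°C to saturation, diluted to OD 0.03 and grown to OD 1. 300×10^6 cells were fixed with 1% formaldehyde only and quenched with glycine. Chromatin was bead-beaten and sheared, then immunoprecipitated overnight at 4°C with anti-H3K9me2 or anti-H3K9me3. Reverse-crosslinked with proteinase K at 65°C. 40 bp paired-end reads; ChIP/input signal, mean of three repeats with 95% CI.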
# [14] = tested on: H3K9me2; assay: H3K9me2 ChIP-seq; format: cell-based, S. pombe
# In short: as §3
# [15] = MAT ΔREIII HSS, mean of three repeats
molecule,measurement,setting,value
"H3K9me0 mononucleosome, 601 DNA 147 bp",Kd,[1],2330 nM
same,binding signal (relative Kd (pSwi6 on H3Kc9me3 = 1)),[2]; histone H3K9 unmethylated,1.67
wildtype swi6: wildtype swi6 open reading frame in MAT ΔREIII HSS strain [reference compound],'green' (nucleation) reporter cells ON,[3],0.36%
same,'orange' (spreading) reporter cells ON,"[4]; separate experiment with Δckb1, SFigure 1J–L",7.04%
"H3Kc9me3 (MLA) mononucleosome, 601 DNA 147 bp",binding signal (relative Kd (reference)),[5],1
same,binding signal (relative Kd (pSwi6 on H3Kc9me3 = 1)),[2]; histone H3 Kc9me3 (methyl-lysine analog),0.38
pSwi6: Swi6 co-expressed with Casein Kinase II (CKII) in E. coli,"decrease in nucleosome affinity by phosphorylation, overall (pSwi6 vs unpSwi6)",[6]; Figure 4D,12 X
same,specificity for H3K9me3 mark on nucleosomes,[6],19 X
same,tighter binding to H3Kc9me3 nucleosome than to H3K9me3 peptide,[6],1.7 X
same,specificity for H3K9me3 peptide,[7]; H3K9me3 vs H3K9me0 peptide,~ 93 X
same,preference for H3K9me3 versus H3K9me2 peptides,[7]; SFigure 4C,~ 2.2 X
"unpSwi6: recombinant Swi6 expressed in E. coli without CKII, His tag removed by TEV","specificity for H3K9me3 peptide, previously reported",[8],~ 130 X
same,specificity for H3K9me3 mark on nucleosomes,[6],19.4 X
same,tighter binding to H3Kc9me3 nucleosome than to H3K9me3 peptide,[6],68 X
FLAG-Swi6: 3XFLAG tagged wildtype Swi6 at endogenous locus,pS18-pS24 pool versus overall FLAG-Swi6 accumulation,[9],no significant differences in accumulation between the overall Swi6 pool and the pS18-pS24 pool
B1,stoichiometry N,[10],8
B2,partitioning relative to heterochromatin foci,[11],partition away from heterochromatin foci
B3,spreading phenotype,[4],largely mimics that of swi6^S18/24A
B4,FLAG-Swi6 accumulation at nucleation sites versus wildtype,[12],decline in accumulation
B5,FLAG-Swi6 accumulation at nucleation sites versus wildtype,[12],decline in accumulation
same,FLAG-Swi6 accumulation at cen I & II,"[12]; versus wildtype, Figure 5E, SFigure 7A",accumulates less than wildtype within previously mapped siRNA generating centers
same,FLAG-Swi6 accumulation at H3K9me2-negative loci,"[12]; versus wildtype, Figure 5F,G",accumulates above wildtype at several H3K9me2 negative loci
B6,spreading phenotype,[4],moderate spreading defect
B7,partitioning relative to heterochromatin foci,[11],partition away from heterochromatin foci
B8,H3K9me3 level at MAT locus,[13]; [15],much more closely mirrored Δswi6
same,H3K9me2 and H3K9me3 at mei4,"[13]; heterochromatin island mei4, SFigure 3A",no distinguishable differences
same,H3K9me2 in nucleators versus wildtype,"[14]; 300bp bins, SFigure 2",H3K9me2 is elevated in almost all nucleators
same,H3K9me2 level at MAT locus,[14]; [15],maintained similar levels of H3K9me2 to wildtype swi6
same,distance to the left of tlh2 at which H3K9me2 levels begin to drop,"[14]; tel IIR, relative to wildtype",~ 6.4 kb
same,spreading phenotype,[4],more severe spreading defect than the oligomerization surface mutants alone
